FGF22 binding – binders of recombinant human FGF22 by thermal shift. Q9HCT0. SYPRO orange fluorescence; percent of sucrose octasulfate shift, DMSO zero. activity (Tm shift, normalised), % at 9.99 µM. hit rate 1.5% among 340,000. AID 651658;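 active = mean Tm shift, scaled 0 neutral to 100 positive control, at about 1.3% or above, every replicate too, limit read from the data; inconclusive = no clear call, values can overlap the other calls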
Target sequence (Q9HCT0 whole entry, looked up): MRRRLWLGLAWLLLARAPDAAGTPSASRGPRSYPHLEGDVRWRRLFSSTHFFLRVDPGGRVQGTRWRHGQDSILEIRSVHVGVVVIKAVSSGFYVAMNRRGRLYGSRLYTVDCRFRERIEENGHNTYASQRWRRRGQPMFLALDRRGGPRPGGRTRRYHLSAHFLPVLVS
DENV2 CPE rescue – protects cells from dengue virus 2 cytopathic effect | DENV2-infected cells, cytopathic effect rescue, plate reader | CPE inhibition, % at 9.99 µM | hit rate 1.7% among 350,000; in the data active = CPE inhibition above about 20%, passing the limit was not always enough; inconclusive = no clear call, values can overlap the other calls; tested in BHK-21 cells;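 also: 0% = median of neutral control wells and 100% = median of positive control wells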
ARNT TACC3 PPI – ARNT/TACC3 interaction disruption; Q9Y6A5; AlphaScreen His-ARNT PAS-B/GST-TACC3 binding, luminescence; TACC3 fragment carries E629A point mutation; inhibition, % at 9.99 µM; hit rate 0.66% among 390,000;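 active = mean inhibition of replicates at least 50% and at least half of replicates each reaching 50%; inconclusive = half or more replicates reach 50% but mean below 50%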;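 also: 0% = complete ARNT plus TACC3 wells and 100% = ARNT alone without TACC3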
XiGFP reactiv – X-chromosome reactivation activator. XiGFP mouse fibroblasts, % GFP-positive cells imaging, 3 d; cells co-treated with 5-aza-dC sensitizer; scaled so ellipticine positive control = 100%. activation, % at 7.58 µM. hit rate 0.055% among 360,000;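 active = mean normalized replicate activation at least 10% and every replicate at or above 10%; inconclusive = only one of the two criteria met; inactive = mean below 10% and not all replicates reach 10%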;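 also: 0% = median of on-plate neutral control wells and 100% = ellipticine 6 µM median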
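Assay system – SV40-immortalized XiGFP fibroblast cells, line 68-5-11 · Buffer or medium – DMEM supplemented with 5-aza-dC as sensitizing agent · Dosing – one concentration, pinned · Benchmarks – positive control ellipticine, 6 µM final · Times – 3 days compound exposure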
SIRT5 block – inhibitors of human sirtuin-5 desuccinylase; Q9NXA8; inhibition, % at 15 µM; hit rate 1.1% among 330,000; AID 652115; Purified SirT5, succinyl-peptide AMC, trypsin-coupled fluorescence; in the data active = inhibition above about 15%; inconclusive = no clear call, values can overlap the other calls
Target sequence (Q9NXA8 whole entry, looked up): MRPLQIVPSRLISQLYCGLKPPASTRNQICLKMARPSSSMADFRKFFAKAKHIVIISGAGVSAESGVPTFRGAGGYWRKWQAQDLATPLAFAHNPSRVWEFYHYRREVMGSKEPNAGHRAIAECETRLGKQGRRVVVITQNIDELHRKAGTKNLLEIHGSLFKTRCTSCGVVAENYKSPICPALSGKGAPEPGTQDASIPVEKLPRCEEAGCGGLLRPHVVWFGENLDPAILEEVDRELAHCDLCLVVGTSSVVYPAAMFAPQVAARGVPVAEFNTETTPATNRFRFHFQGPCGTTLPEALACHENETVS
FN deposit inh – fibronectin deposition inhibition. AH1F fibroblasts, Alexa488-fibronectin deposition fluorescence, overnight. inhibition, % at 12.6 µM. hit rate 0.086% among 350,000;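 active = mean inhibition across replicates of 30% or more, regardless of how many single replicates reach that level; inconclusive = mean under 30% yet at least half of replicates reach 30%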;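 also: positive control wells lacked labelled fibronectin entirely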
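Material: AH1F fibroblast monolayer depositing Alexa488-labelled fibronectin into matrix | Input: 10000 AH1F cells/well | Medium: DMEM plus 2% serum, read in PBS | Reagent: Alexa488-fibronectin, 24 nM final in well | Compound dosing: One dose per compound, pinned | Schedule: 1 h adhesion, overnight exposure | Measured by: Fluorescence at 485 nm excitation, 525 nm emission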
* marks the source's active call; other numbers are inactive results; ? = inconclusive; . = no result shown; + = active, no number. Hits are enriched below; roughly 3.8% of the tested compounds scored in any of these assays.

SMILES	FGF22 binding	DENV2 CPE rescue	ARNT TACC3 PPI	XiGFP reactiv	SIRT5 block	FN deposit inh
COc1ccccc1N1CCN(C(=O)CCc2ccccc2)CC1	-0.1	-2.8	-7.2	0.0	-3.3	8.1
O=C(N[C@H]1CC[C@H](CCNC(=O)C2CCOCC2)O[C@@H]1CO)c1ccncc1	-0.2	-5.3	8.0	-0.2	-2.9	2.1
COc1ccc(-c2cnc3c(c2)C(=O)N([C@@H](C)CO)C[C@@H](C)[C@H](CN(C)S(=O)(=O)c2ccc(OC)cc2)O3)cc1	.	.	.	-0.5	.	-4.0
Cc1noc(C)c1S(=O)(=O)Nc1ccc2c(c1)C(=O)N([C@@H](C)CO)C[C@H](C)[C@H](CN(C)Cc1ccc3c(c1)OCO3)O2	0.6	31.8*	-5.5	-1.1	0.8	-3.2
CC(=O)N1[C@@H]2CN(S(C)(=O)=O)C[C@H]1C2c1ccc(-c2ccc(F)cc2)cc1 (some centres undefined)	.	.	.	0.3	.	1.0
COc1ccccc1N1CCN(CC(=O)NC(=O)NCc2ccccc2)CC1	43.2*	0.2	.	0.4	.	1.3
Cc1[nH]n(-c2ccc(Cl)cc2)c(=O)c1/C=N/c1nnc(-c2ccccc2)s1	.	.	+	.	.	.
C[C@@H]1CN([C@@H](C)CO)C(=O)c2cc(C#Cc3ccncc3)cnc2O[C@@H]1CN(C)Cc1ccncc1	.	.	.	-0.1	.	-2.1
C[C@@H]1CCCCO[C@@H](CN(C)Cc2ccccc2)[C@H](C)CN([C@H](C)CO)C(=O)c2cc(NC(=O)Nc3ccc(F)cc3)ccc2O1	-0.2	41.0*	2.4	0.0	-9.0	.
COc1ccc(C)cc1NS(=O)(=O)c1cn(C)nc1C	43.1*	1.7	11.4	0.0	-2.5	6.3
Cc1cccc(Nc2nc(-c3cccs3)cs2)n1	.	.	-3.4	.	.	.
COC(=O)c1sccc1NC(=O)Cc1ccc(OC)cc1	0.5	0.6	23.3	0.3	-2.5	1.4
CCCS(=O)(=O)N1CCCC(C(=O)NCCc2cccc(C)c2)C1 (centres undefined)	-0.1	26.7*	-7.0	0.0	-0.9	-2.5
Cc1ccc(S(=O)(=O)Nc2ccc3c(c2)C(=O)N([C@@H](C)CO)C[C@@H](C)[C@@H](CN(C)S(=O)(=O)c2ccc(Cl)cc2)O3)cc1	-0.9	5.5	.	0.0	19.8*	.
O=C(Cc1ccccc1)N[C@H]1CC[C@H](CC(=O)N2CCCCC2)O[C@@H]1CO	0.1	0.1	.	-0.2	-0.6	2.2
COc1ccc(C(=O)NC(=S)NNC(=O)c2cnccn2)cc1	.	.	59.0*	.	.	.
CC=Cc1ccc2n(c1=O)C[C@H]1[C@H](CO)[C@@H](C(=O)NCC3CCCCC3)[C@@H]2N1C(C)=O (mixture of isomers)	-0.1	-3.9	-5.2	0.2	-13.7	.
COC(=O)C1=C(C)N(Cc2ccc(Br)cc2)C(=S)NC1c1ccc(F)cc1 (centres undefined)	0.5	-6.6	.	0.0	3.6	-6.7
COc1cccc(C(=O)Nc2ccc3c(c2)OC[C@@H](C)N(CCc2ccccc2)C[C@H](C)[C@@H](OC)CN(C)C3=O)c1	-0.5	-6.5	5.9	0.3	11.7	7.5
COC(=O)C[C@@H]1C[C@@H]2c3cc(N)ccc3O[C@@H]2[C@H](CO)O1	-1.2	1.8	.	0.1	-1.6	-2.1
O=C(NCCN1C(=O)C2C3C=CC(C3)C2C1=O)Nc1cccnc1 (centres undefined)	-0.2	28.8*	.	0.1	-4.3	9.7
COc1cccc(CNC(=O)[C@@H]2CCCN2C(=O)[C@@H]2CCCN2C(=O)c2cccc(Cl)c2)c1	0.0	3.1	.	-0.1	-3.5	4.2
CC1(C#N)c2ccccc2C(Br)=CN1C(=O)c1ccccc1 (centres undefined)	-0.5	30.9*	-2.2	0.1	.	2.5
COc1cccc(C(=O)c2c[nH]c(C(=O)NCCCN3CCOCC3)c2)c1	43.1*	-1.9	6.4	0.5	-0.7	-18.5
CCOc1ncccc1C(=O)Nc1ccc(F)c(Cl)c1	0.3	0.6	-4.7	0.0	5.0	-4.7
SMILES	FGF22 binding	DENV2 CPE rescue	ARNT TACC3 PPI	XiGFP reactiv	SIRT5 block	FN deposit inh
Cc1ccc(N2C(=O)CC(N(O)C3CC(=O)N(c4ccc(C)cc4)C3=O)C2=O)cc1 (centres undefined)	.	.	5.3	.	.	-2.4
CCOC(=O)C1=CN(Cc2cccc(I)c2)S(=O)(=O)N(C)C1C (centres undefined)	0.0	-14.1	-1.1	0.2	-6.6	-12.5
CCC(C(=O)NCCCN1CC(C)CC(C)C1)n1nc(C)c2sc3ccccc3c2c1=O (centres undefined)	-0.2	10.8	9.7	0.1	31.5*	-0.6
COC(=O)C1=C(C)N(Cc2ccc(Br)cc2)C(=S)NC1c1cccc(F)c1 (centres undefined)	0.1	25.9*	.	0.1	-0.3	-2.8
COc1ccc(S(=O)(=O)N2CC3(CN(C(=O)CN(C)C)[C@H](CO)c4c3c3ccc(OC)cc3n4C)C2)cc1	0.5	102.3*	.	0.1	4.8	1.7
CNC(=O)c1ccc(Nc2nc(-c3ccccc3)nc3ccccc23)cc1	0.1	14.0	12.7	0.2	-0.4	7.3
Cc1ncc(CO)c(/C=N/NC(=O)c2cc3c(s2)CCCC3)c1O	0.7	-2.5	61.5*	-0.2	-2.8	3.2
O=C(Nc1cc(F)ccc1F)N1CC(=O)N2[C@H](CO)[C@H](c3ccc(-c4cccnc4)cc3)[C@H]2C1	.	-6.5	.	0.1	0.8	.
CO[C@@H]1CN(C)C(=O)c2cc(NC(=O)Nc3ccccc3F)ccc2OC[C@@H](C)N(C)C[C@@H]1C	-0.1	0.4	17.1	-0.1	-0.6	-12.0
C[C@@H]1CN([C@@H](C)CO)C(=O)Cc2cc(NC(=O)c3ccncc3)ccc2O[C@H]1CN(C)Cc1ccc(C(=O)Nc2ccccc2N)cc1	-0.2	72.0*	36.7	-0.1	0.2	.
C[C@@H](CN1C2=NC[C@H](Cc3ccc(O)cc3)N2C[C@H]1Cc1ccc(O)cc1)NC(=O)CCC1CCCCC1	0.0	-13.0	-8.5	0.0	.	1.6
O=C(NCc1ccccn1)c1n[nH]c2ccccc12	.	.	24.0*	.	.	-3.9
CO[C@@H]1CN(C)C(=O)c2ccc(NC(C)=O)cc2OC[C@@H](C)N(Cc2cccc(F)c2)C[C@H]1C	-0.4	-1.5	-14.3	0.4	8.4	0.6
O=C(N/N=C1\CCCc2oc(C(=O)O)cc21)c1ccccc1	43.2*	5.8	.	0.8	1.9	-24.8
Cc1c(NC(=O)C(C)OC(=O)c2cc(Cl)ccc2O)c(=O)n(-c2ccccc2)n1C (centres undefined)	-0.4	30.7*	-12.2	0.0	-4.2	-2.1
C[C@H](CO)N1C[C@H](C)[C@H](CN(C)Cc2ccc(Oc3ccccc3)cc2)Oc2ccc(NC(=O)Cc3ccccc3)cc2C1=O	0.3	-4.2	7.5	-0.1	43.0*	10.4

Assay outcomes deposited in PubChem by Broad Institute.
